MrgX1 antag = antagonists of human MrgX1 receptor, primary screen, HEK293 cells, Fluo-4 calcium flux; Mas-related G-protein coupled receptor member X1 (Homo sapiens), Q96LB2; BAM8-22 antagonism; hits give low values; B-score at 10 µM; 1.3% of 310,000 active; AID 588676, 2011;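 active means calcium-response B-score plate-corrected more than 3 library SD below zero, starting fluorescence within 5 deviations, no agonist response on first addition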;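 further: peak minus trough fluorescence over baseline after final BAM8-22 challenge near maximal dose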
Target sequence (Q96LB2 whole entry, looked up): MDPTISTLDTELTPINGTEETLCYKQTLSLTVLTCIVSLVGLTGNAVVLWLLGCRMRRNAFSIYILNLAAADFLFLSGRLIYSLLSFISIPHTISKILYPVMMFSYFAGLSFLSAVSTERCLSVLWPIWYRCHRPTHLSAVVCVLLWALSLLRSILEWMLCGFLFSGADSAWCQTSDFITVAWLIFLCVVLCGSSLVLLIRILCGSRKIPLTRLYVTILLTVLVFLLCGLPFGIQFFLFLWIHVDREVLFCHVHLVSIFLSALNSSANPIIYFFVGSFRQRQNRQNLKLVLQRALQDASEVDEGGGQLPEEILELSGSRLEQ
MrgX1 ag = agonists of human MrgX1 receptor, primary screen, HEK293 cells, Fluo-4 calcium flux; Mas-related G-protein coupled receptor member X1 (Homo sapiens), Q96LB2; B-score at 10 µM; Fluo-4 calcium fluorescence, agonist mode; hits give high values; 0.44% of 310,000 active;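 active means calcium response B-score plate-corrected fluorescence ratio at least 3 library SD, with starting fluorescence B-score inside 5 SD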
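Material: MrgX1-expressing HEK293 cells; input: 15,000 cells per well; doses: test compound given as first of three sequential additions; schedule: overnight plating before 1 h dye loading; technique: Fluo-4 NW calcium-flux fluorescence, kinetic read; evaluation: baseline-normalised fluorescence change ratio, B-scored; control set: plate-wise positive and negative controls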
RGS4 pot = RGS4 potentiators or activators, primary screen, cell-based, HEK293 M3R inducible RGS4, calcium flux. carbachol calcium flux Fluo4; hits give low values. B-score at 10 µM. 0.92% of 310,000 active. AID 463111, 2010;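 active means B-score of the integrated calcium signal more than 4 SD below the library mean, with starting fluorescence not abnormally high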;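 further: negative B-score means reduced calcium response which marks RGS4 activation or potentiation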
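Reagent: ECmax carbachol challenge; Test system: M3R-expressing HEK293 line, RGS4 induced by doxycycline; Schedule: overnight RGS4 induction, 30 min dye load 37 °C, 20 min compound RT; Detection: calcium dye Fluo4 fluorescence; Read-out: Agonist-evoked peak-minus-minimum fluorescence over baseline, integrated ratio, B score.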
MrgX1 PAM = positive allosteric modulators of MrgX1, primary screen, HEK293 cells, Fluo-4 calcium flux; Mas-related G-protein coupled receptor member X1 (Homo sapiens), Q96LB2; FDSS; hits give high values; B-score at 10 µM; 0.63% of 310,000 active; AID 588675, 2011;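 active means plate-corrected calcium response at least 3 library SD above typical, normal starting fluorescence, not activating the receptor alone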;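 further: compound read alongside a low EC10 to EC30 dose of BAM8-22 agonist; peak minus trough fluorescence over baseline measured at the second addition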
RGS4 inh = RGS4 inhibitors, primary screen, cell-based, HEK293 M3R inducible RGS4, calcium flux; 0.45% of 310,000 active; Regulator of G-protein signaling 4 (Homo sapiens), P49798; B-score at 10 µM; Fluo-4 calcium flux; hits give high values; triggered by carbachol at its EC20;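 active means B-score, a plate-corrected calcium signal, over three deviations above library mean, with baseline fluorescence within five deviations of library mean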;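 further: RGS4 expression induced by doxycycline in cells with stable M3 receptor; B-score is computed from the integrated fluorescence ratio over baseline after carbachol; higher B-score means a larger calcium signal and so more RGS4 inhibition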
Target sequence (P49798 whole entry, looked up): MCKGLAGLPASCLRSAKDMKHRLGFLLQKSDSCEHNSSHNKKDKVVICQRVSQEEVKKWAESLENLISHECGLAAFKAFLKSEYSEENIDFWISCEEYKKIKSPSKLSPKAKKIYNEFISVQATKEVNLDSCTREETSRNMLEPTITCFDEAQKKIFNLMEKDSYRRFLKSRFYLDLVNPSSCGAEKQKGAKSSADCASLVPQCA
RGS4 inh valid = enhanced carbachol calcium response, M3R/RGS4 cells, RGS4 inhibitor project, cell-based, validation screen, HEK293 M3R/RGS4, calcium flux. shares compounds with RGS4 inh. carbachol calcium Fluo-4 fluorescence; carbachol added at its EC20; 0 = buffer wells, 100 = carbachol control. calcium response, % at 10 µM. 65% of 1,700 active;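 active means duplicate-averaged calcium response above the buffer-only control mean plus 5 SD of those controls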;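 further: integrated fluorescence ratio F max minus min over baseline F0; higher response in RGS4-induced cells means RGS4 inhibition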
RGS4 uninduced = carbachol calcium response in non-induced M3R cells, confirmation, counter-screen for RGS4 inhibitor project, cell-based, HEK293 M3R; 20% of 1,900 active; AID 493000, 2010; shares compounds with RGS4 inh; carbachol calcium Fluo-4; submaximal (EC20) carbachol stimulus; buffer wells 0%, carbachol control wells 100%; activity (percent), % at 10 µM; call rule not given here;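 further: RGS4 induction absent so cells express M3R without RGS4; higher means more calcium signal and flags a non-specific hit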
M3R basal Ca ctr = signal in non-induced cells without carbachol, RGS4 inhibitor counter-screen; shares compounds with RGS4 inh; HEK293 M3R/RGS4 non-induced, Fluo-4 calcium, no carbachol; normalised: buffer wells 0%, carbachol wells 100%; calcium response (agonist-mode artifact), % at 10 µM; 22% of 1,900 active; AID 493001;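 active means duplicate-averaged calcium rise in uninduced cells above buffer wells' mean plus 5 SD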
* = called active by the depositor; i = inactive; x = no result shown. Sampled rows, rich in hits. Any-hit rate of the full collection: about 3.5%.

SMILES	MrgX1 antag	MrgX1 ag	RGS4 pot	MrgX1 PAM	RGS4 inh	RGS4 inh valid	RGS4 uninduced	M3R basal Ca ctr
Nc1c(C(=O)c2ccccc2)sc2c1c(=O)[nH]c(=O)n2-c1ccccc1	i	i	i	i	i	x	37.5%*	i
COc1ccccc1CN(Cc1cc2cc3c(cc2[nH]c1=O)OCCO3)Cc1nnnn1Cc1ccco1	i	i	i	i	18.6*	7.5%*	i	11.5%*
CCCCCCc1ccc(-c2ncc(N)cn2)cc1	i	i	i	i	6.7*	29.0%*	61.0%*	i
CCOC(=O)C(=Cc1cc(=O)c(OC)co1)C(=O)OCC	x	x	i	x	8.01*	15.0%*	i	14.5%*
C=CCn1c(C(O)c2ccccc2)nc2ccccc21 (stereo not given)	i	i	i	i	i	x	x	x
c1ccc2sc(NC3=NCN(CC4CCCO4)CN3)nc2c1 (stereo not given)	i	i	i	i	i	x	x	x
CCCCC1=CC2=C(c3ccco3)C(=O)C(C)(OC(=O)c3ccc(OC)cc3)C(=O)C2=CN1Cc1ccc2c(c1)OCO2 (stereo not given)	i	i	i	i	i	x	x	x
CCc1ccc(CNC(=O)C2Cc3cc(S(=O)(=O)N4CCCC4)ccc3N2C(C)=O)cc1 (stereo not given)	i	i	i	i	i	x	x	x
CC1(C)C2C/C(=N\O)C(C)(/[N+]([O-])=C/c3cccc([N+](=O)[O-])c3)CC21 (stereo not given)	i	i	i	i	i	x	x	x
O=C1NC2(CCCCC2)C(=O)N1c1cccc(Cl)c1	i	i	i	i	i	x	x	x
CC(C)(C)c1ccc(C(=O)NNC(=S)NCc2ccco2)cc1	i	i	i	i	i	x	x	x
Cc1nc2nc(SCC(=O)NCCN3CCOCC3)nn2c(C)c1Cc1ccccc1	i	i	i	i	i	x	x	x
CCOc1ccc(CCNC(=O)c2ccc(CS(=O)Cc3ccc(Cl)cc3)o2)cc1OCC (stereo not given)	i	i	i	i	i	x	x	x
Cc1ccc2[nH]c3c(c2c1)CN(C(=O)CN1c2ccc(F)cc2CCC1C)CC3 (stereo not given)	i	i	i	i	8.97*	23.0%*	i	i
C[N+]1(CC(=O)OCCCc2ccccc2)CCCCC1	i	i	i	i	i	x	x	x
CCOC(=O)c1ccccc1NC(=O)CSc1nnnn1C	i	i	i	i	i	x	x	x
O=C(NCc1cccc(Cl)c1)c1ccc(S(=O)(=O)Nc2cccc(C(F)(F)F)c2)cc1	i	i	i	i	i	i	i	i
CCn1c(=O)c2cc(C(=O)N(C)c3cc(C)ccc3OC)sc2c2ccccc21	i	i	i	i	6.05*	30.5%*	59.5%*	i
O=C(/C=C/c1cccnc1)c1ccc(O)cc1	i	i	i	i	5.2*	15.0%*	i	i
CCOCCCNC(=O)CN1C(=O)COc2ccc(S(=O)(=O)N3CCCC3)cc21	i	i	i	i	i	x	i	i
Nc1c(C(=O)c2ccc(Cl)cc2)sc2c1c(=O)[nH]c(=O)n2-c1ccccc1	i	i	i	i	5.2*	37.5%*	i	26.0%*
COc1ccc(C(=O)CSc2nnc(CNC(=O)c3ccco3)n2C)cc1	i	i	i	i	i	x	x	x
O=C(NCc1ccc2c(c1)OCO2)C1CC(=O)N(CCc2ccc(F)cc2)C1 (stereo not given)	i	i	i	i	i	x	x	x
S=c1[nH]nc(-c2cc(-c3ccsc3)n[nH]2)n1-c1cccc2ccccc12	i	i	i	i	6.07*	11.0%*	i	i
CC(=O)C1=C(O)C(=O)N(c2cc(C(C)(C)C)on2)C1c1ccc(C(C)C)cc1 (stereo not given)	i	i	i	i	i	i	i	55.5%*
SMILES	MrgX1 antag	MrgX1 ag	RGS4 pot	MrgX1 PAM	RGS4 inh	RGS4 inh valid	RGS4 uninduced	M3R basal Ca ctr
CCn1c2ccccc2c2cc(CN3CCN(S(=O)(=O)CC)CC3)ccc21	i	i	i	i	i	x	x	x
COc1ccc(NC(=S)N(CCCOC(C)C)C2CCN(C(C)=O)CC2)cc1Cl	i	i	i	i	i	x	x	x
CC1CCN(CCOc2cccc(Br)c2)CC1	i	i	i	i	i	x	x	x
COC(=O)c1c(NC(=O)CC2SC(N)=NC2=O)sc2c1CCC(C(C)(C)C)C2 (stereo not given)	i	i	i	i	12*	43.0%*	i	i
COc1cc(/C=C(\C#N)C(N)=O)ccc1OS(=O)(=O)c1ccc(C)cc1	i	42.6*	i	i	4.86*	30.0%*	40.5%*	31.0%*
OCCN(CCO)c1ccc(C(c2ccccc2Cl)c2ccc(N(CCO)CCO)cc2Cl)c(Cl)c1	i	i	i	i	i	i	i	15.0%*
O=C(/C=C/c1cccnc1)c1ccccc1O	i	i	i	i	8.84*	37.0%*	63.0%*	8.5%*
COCc1nnc(NC(=O)CCc2ccc(OC)cc2)s1	i	i	i	i	5.04*	30.5%*	i	i
O=c1[nH]c2cc3c(cc2cc1CN(Cc1cccnc1)Cc1nnnn1Cc1ccco1)OCCO3	i	i	i	i	i	i	i	i
CC(=O)c1nn(-c2ccc(Cl)cc2)c(=O)[nH]c1=O	i	i	i	i	i	x	x	x

Compound activity deposited in PubChem BioAssay by Johns Hopkins Ion Channel Center.
